Source: PubChem (several laboratories)
Rows were chosen to be rich in hits. Some 2.6% of all compounds tested hit in one or more screens of this group.
rCAG RNA binder = molecules binding r(CAG) RNA repeats; actives 1.3% (n = 370,000); r(CAG) RNA repeat, TO-PRO-1 dye displacement fluorescence; inhibition, % at 3 µM;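 active means inhibition above the plate cutoff, the mean of all test compounds on that plate plus 3 SD, cut at about 35% in these data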;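 further: 0% = DMSO alone and 100% = 100 µM mitoxantrone as full dye displacement; higher means more dye released from RNA so lower well fluorescence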
NadD inh = blocks S. aureus nicotinate mononucleotide adenylyltransferase | purified NadD enzyme, colorimetric absorbance read-out | inhibition, % at 20 µM | actives 0.78% (n = 360,000) | AID 602399; in the data active means inhibition above about 26%
Scp-1 inhibitor = Scp-1 (human) phosphatase inhibition; inhibition, % at 20 µM; Recombinant Scp1, phosphopeptide, malachite green phosphate absorbance; actives 0.88% (n = 340,000);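 active means inhibition above about 50% at 20 µM, limit read from the data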;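 further: plate controls were DMSO wells with enzyme for no effect and wells lacking enzyme for full effect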
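Test system – truncated SCP-1 phosphatase (76-261aa) · Reagent – Phosphorylated 17-residue peptide substrate · Incubation – 45 min room-temperature reaction, 5 min colour, 30 min stabiliser · Detection – colorimetric phosphate reagent with accelerator and stabiliser, absorbance at 630 nm · Measure – % inhibition at 20 µM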
LMPTP block = LMPTP (human) inhibition; actives 0.22% (n = 360,000); recombinant LMPTP-A, OMFP fluorogenic substrate, fluorescence intensity; inhibition, % at 20 µM;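 active means compounds that cut the enzyme signal by at least half of the control window in the single-dose screen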;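 further: plate controls were DMSO wells with enzyme plus substrate for no effect and substrate without enzyme for full effect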
Target sequence (P24666 whole entry, looked up): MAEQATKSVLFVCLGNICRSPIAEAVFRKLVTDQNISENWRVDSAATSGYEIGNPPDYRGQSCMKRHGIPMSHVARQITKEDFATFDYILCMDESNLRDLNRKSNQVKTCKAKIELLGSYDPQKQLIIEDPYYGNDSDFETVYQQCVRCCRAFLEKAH
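Test system – LMPTP-A enzyme · Amount – LMPTP-A at 0.625 nM final in the reaction · Buffer or medium – Bis-Tris pH 6.0, DTT, detergent · Reagent – OMFP 400 µM · Doses – single 20 µM dose · Schedule – reaction 50 min, room temperature, dark · Detection – fluorescence intensity of OMFP turnover product · Evaluation – percent inhibition versus substrate-only and uninhibited controls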
STEP inh = inhibitors of human striatal-enriched phosphatase STEP; recombinant STEP, OMFP fluorogenic substrate, fluorescence; inhibition, % at 20 µM; actives 0.25% (n = 360,000); AID 588621;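 active means inhibition at 20 µM, scaled per plate between control wells, above about 37%, limit read from the data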;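 further: 0% = DMSO with enzyme and substrate and 100% = substrate only without enzyme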
Target sequence (P54829 whole entry, looked up): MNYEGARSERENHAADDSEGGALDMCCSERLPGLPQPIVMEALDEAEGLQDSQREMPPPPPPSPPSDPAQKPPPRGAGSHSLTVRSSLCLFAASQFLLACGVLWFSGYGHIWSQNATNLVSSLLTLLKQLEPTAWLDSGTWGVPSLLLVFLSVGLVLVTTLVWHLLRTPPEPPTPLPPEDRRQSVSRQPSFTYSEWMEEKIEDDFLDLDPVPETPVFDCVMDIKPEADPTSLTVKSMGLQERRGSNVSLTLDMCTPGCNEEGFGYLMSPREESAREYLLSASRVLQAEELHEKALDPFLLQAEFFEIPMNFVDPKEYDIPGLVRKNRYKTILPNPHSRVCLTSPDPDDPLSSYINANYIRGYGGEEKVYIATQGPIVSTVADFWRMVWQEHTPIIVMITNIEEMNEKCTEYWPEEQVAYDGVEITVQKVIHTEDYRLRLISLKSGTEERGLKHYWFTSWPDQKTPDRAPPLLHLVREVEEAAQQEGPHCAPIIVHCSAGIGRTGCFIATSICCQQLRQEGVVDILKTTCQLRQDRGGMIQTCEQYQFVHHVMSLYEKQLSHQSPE
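Assay system: isolated STEP enzyme / Timing: 20 min at room temperature, dark / Doses: 20 µM, 1% DMSO / Technique: fluorescence intensity, excitation 480 nm, emission 540 nm / Reagent: fluorogenic phosphatase substrate OMFP at 25 µM final / Measure: percent inhibition scaled to no-enzyme and uninhibited-enzyme controls, plate-pattern corrected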
rCAG binder conf = r(CAG) RNA repeat binding, confirmation; shares compounds with rCAG RNA binder; TO-PRO-1 dye displacement fluorescence; inhibition, % at 3 µM; actives 70% (n = 4,300); AID 652065;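 active means inhibition above a per-plate cutoff, the mean inhibition of sample wells plus 3 SD, cut at about 35% in these data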;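 further: loss of TO-PRO-1 fluorescence as compound displaces dye from 1x1 AA loop RNA; 0% = DMSO only wells and 100% = 100 µM mitoxantrone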
DNA CAG counter = DNA CAG dye complex inhibition counter-screen. shares compounds with rCAG RNA binder. d(CAG) DNA oligo TO-PRO-1 dye displacement, fluorescence. inhibition, % at 3 µM. actives 94% (n = 4,300). AID 652068;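 active means inhibition above its plate's cutoff, the mean test-well inhibition plus 3 SD, cut at about 4.8% in these data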;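 further: 0% = DNA dye mix with DMSO and 100% = 100 µM mitoxantrone; hits displace the dye from DNA and so lower well fluorescence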
dCAG dye DR = counter-screen for rCAG binders: inhibitors of DNA CAG TO-PRO-1 complex; shares compounds with rCAG RNA binder; DNA CAG/GTC duplex TO-PRO-1 dye displacement fluorescence; IC50, µM; actives 20% (n = 250); AID 686960; in the data active means IC50 below about 10 µM
* hit, by the source's call; i = inactive; x = no result shown.

SMILES | rCAG RNA binder | NadD inh | Scp-1 inhibitor | LMPTP block | STEP inh | rCAG binder conf | DNA CAG counter | others
COCc1[nH]nc2c1C(c1ccc(F)cc1)N(c1ccc(OC)cc1)C2=O (centres undefined) | 3 | x | x | x | x | x | x
CCCc1cc2c(-c3ccccc3)cc(=O)oc2cc1OCc1ccc(C(=O)O)o1 | 57* | 17 | 7 | 3 | 5 | 73* | 27* | dCAG dye DR=i
CNc1nc2[nH]c(=O)c3c(c2s1)OC(N)=C(C#N)C3c1ccccc1 (centres undefined) | 10 | 4 | -7 | 2 | 2 | x | x
O=C(Nc1ccc(Cl)c(Cl)c1)Nc1ccccc1C(=O)O | 61* | -5 | -7 | 1 | -6 | 51* | 11* | dCAG dye DR=>30
N#Cc1ccc(/C=C2\CC3(OC(=O)c4ccccc4)CCCN2C3)cc1 (centres undefined) | 2 | x | x | x | x | x | x
CC(C)(C)c1ccc(S(=O)(=O)N2CCC(C(=O)N3CCN(C4CCCCC4)CC3)CC2)cc1 | 2 | x | x | x | x | x | x
COc1cccc(OCCOc2ccc(/C=C3\C(=N)N4N=C(S(C)(=O)=O)SC4=NC3=O)cc2OC)c1 | 52* | 29 | 42 | 3 | 2 | 91* | 75*
CC1Cc2ccccc2N1Cc1nc2cc(Cl)ccc2c(=O)[nH]1 (centres undefined) | 17 | 23 | -10 | -2 | -7 | x | x
N[C@H](C(=O)N1CCC[C@@H]1C(=O)N1CCC2CCN(S(=O)(=O)c3ccccc3)CC21)c1ccccc1 (some centres undefined) | 2 | x | x | x | x | x | x
O=C(O)COc1ccc(/C=C/c2ccc3cccc([N+](=O)[O-])c3n2)cc1 | 37* | 4 | 30 | 0 | 1 | 27 | 8.4*
COC(=O)N1CCCC1c1cccc2[nH]cc(C)c12 (centres undefined) | 2 | x | x | x | x | x | x
Nc1cc2c(cc1[N+](=O)[O-])-c1ccccc1C2=NO | 44* | 5 | -13 | 7 | -1 | 30 | 24*
CCNc1nc2[nH]c(=O)c3c(c2s1)OC(N)=C(C#N)C3c1ccc(C)cc1 (centres undefined) | 53* | 11 | -11 | 1 | -5 | 27 | 14*
COC(=O)[C@]12C[C@H](CC(=O)N3CCN(C(=O)c4ccco4)CC3)C(=O)N(Cc3ccco3)C1=C[C@H](COCc1ccccc1)O[C@@H]2C | 4 | x | x | x | x | x | x
O=[N+]([O-])c1ccc(N/N=C/c2cccc(O)c2O)c(S(=O)(=O)N2CCOCC2)c1 | 35* | 17 | -5 | 6 | -3 | 33 | 18*
N#CCSc1n[nH]c2nc3c(c(=O)n12)C1(CCCC1)Cc1ccccc1-3 | 50* | 16 | 7 | 3 | 4 | 55* | 18* | dCAG dye DR=i
CSc1ccc(/C=C/C(=O)NC(=O)c2ccccc2O)cc1 | 38* | 0 | -11 | 1 | 2 | 26 | 8.7*
O=C(Nc1ccc(S(=O)(=O)Nc2cnc3ccccc3n2)cc1)c1ccc([N+](=O)[O-])cc1Cl | 49* | -4 | -5 | 1 | -2 | 33 | 6.0*
Nc1c(C(=O)Nc2ccccc2)sc2nc3c(c(-c4ccco4)c12)CCC3 | 11 | 27 | 3 | 8 | -4 | x | x
COC1=C/C(=C/c2c(N)n3c(nc2=O)sc2cc(S(C)(=O)=O)ccc23)C=CC1=O | 27 | 15 | -5 | 1 | 1 | x | x
S=c1[nH]nc(-c2cc(-c3ccccc3)n[nH]2)n1N=Cc1cccc(Oc2ccccc2)c1 | 66* | x | x | x | x | 61* | 31*
O=C(Nc1ccccc1)Nc1ccccc1NS(=O)(=O)c1cccs1 | 18 | -6 | -10 | 0 | 0 | x | x
Cc1ccc(S(=O)(=O)NC(=O)COc2cc(C)ccc2C(C)C)cc1 | 36* | 0 | -10 | -2 | -3 | 18 | 3
O=C(N=C1N(Cc2ccccc2)[C@@H](Cc2ccccc2)[C@]2(C=C3CCCCC3n3c(=O)n(-c4ccccc4)c(=O)n32)N1C(=O)OCc1ccccc1)c1ccccc1 (some centres undefined) | 15 | x | x | x | x | x | x
COc1ccccc1COc1ccc2c(C)c(CC(=O)O)c(=O)oc2c1C | 37* | -2 | -13 | 0 | 2 | 39* | 10*
SMILES | rCAG RNA binder | NadD inh | Scp-1 inhibitor | LMPTP block | STEP inh | rCAG binder conf | DNA CAG counter | others
COc1ccc2cc(C3CC(c4ccco4)=NN3S(C)(=O)=O)c(Cl)nc2c1 (centres undefined) | 10 | -2 | -5 | 0 | 2 | x | x
CC1CCN(c2ccc(C(=O)O)cc2NS(=O)(=O)c2ccc(Br)cc2)CC1 | 35* | 5 | 9 | 0 | 2 | 37* | 11*
CN1C(=O)C[C@@](C#N)(C(=O)Nc2nc3ccc(F)cc3s2)[C@H]1c1ccccc1 | 3 | x | x | x | x | x | x
O=S(=O)(Nc1ccc(S(=O)(=O)Nc2cccc3ccccc23)cc1)c1ccccc1 | 35* | 1 | -8 | 2 | 0 | 24 | 5.5*
COc1cc(/C=C(/C#N)c2ccc(F)cc2)ccc1OCc1ccc(C(=O)O)o1 | 52* | 5 | 1 | 1 | 3 | 46* | 10*
O=C1/C(=C/c2ccc(O)cc2)SC(=S)N1CC1CCCO1 (centres undefined) | -5 | -5 | -13 | 4 | -2 | x | x
COc1cccc(C(=O)N[C@H](C(=O)N2CCC[C@H]2C(=O)NCCc2ccccc2Cl)C(C)C)c1 | -2 | x | x | x | x | x | x
Cc1ccc(S(=O)(=O)Nc2ccc(-c3nc4ccc(C)cc4s3)cc2)cc1 | 35* | 7 | -11 | 3 | -5 | 28 | 12*
S=c1[nH]nc(-c2ccco2)n1/N=C/c1ccc(Cl)cc1Cl | 35* | 23 | -3 | 2 | 3 | 64* | 19*
Cc1noc(NS(=O)(=O)c2ccc(NC(=O)CSc3nc4c(cc3C#N)CCCC4)cc2)c1C | 41* | 7 | -18 | -1 | 0 | 33 | 11*
COc1ccc(Cc2nnc(NS(=O)(=O)c3ccc(Cl)cc3)s2)cc1OC | 49* | 5 | 3 | 3 | 2 | 53* | 16*
C=CCOc1ccc(/C=C2\SC(=S)N(NS(=O)(=O)c3ccc(C)cc3)C2=O)cc1 | 80* | 17 | -10 | 0 | 2 | 84* | 53*
O=C(NN1C(=O)/C(=C/C=C/c2ccco2)SC1=S)c1ccncc1 | 77* | 4 | 72* | 45 | 55* | 81* | 48*
S=C(Nc1cccc(Br)c1)OC1CCC12CCC(c1ccccc1)CC2 (centres undefined) | 2 | x | x | x | x | x | x
Cc1cc2nc(/C=C/c3cccnc3)[nH]c2cc1C | 3 | -1 | -5 | 1 | 0 | x | x
NC(c1csc(NC(=O)Nc2ccc(OC(F)(F)F)cc2)n1)C1CCCCC1 (centres undefined) | 40* | 12 | x | -3 | -2 | 25 | 4
C=CCOC(=O)N[C@H](c1ccccc1)[C@H](C)/C=C/CC(=O)OC | 1 | x | x | x | x | x | x
